In ChEMBL document CHEMBL3813618, “Polyhalogenated Indoles from the Red Alga Rhodophyllis membranacea: The First Isolation of Bromo-Chloro-Iodo Secondary Metabolites” (J Nat Prod, 2016):

Legend:
Saccharomyces cerevisiae = test: Antifungal activity against Saccharomyces cerevisiae BY4741 assessed as growth inhibition; assay type: functional
In short: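 Wild-type strain BY4741 grown in liquid synthetic complete medium with compound; cell density read at A600. Concentration giving 50% growth inhibition determined relative to untreated controls.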

[1] = Cytotoxicity against human HL60 cells assessed as cell growth inhibition after 48 hrs by MTT assay; assay type: functional, cell-based; conditions: HL-60, 48 h
In short: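 Cell proliferation MTT assay, 48 h exposure of HL-60 promyelocytic leukemia cells to compound at various concentrations; dose-response generated relative to untreated HL-60 control cells. n = 1 or 2 independent experiments, duplicate wells per experiment.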

Compound | IC50 (Saccharomyces cerevisiae) | IC50 [1]
O=C1Nc2cccc(Cl)c2C1=O | > 61 µM | 
Clc1[nH]c2c(Br)c(I)ccc2c1Cl | 39 µM | 49 µM
Clc1[nH]c2c(Br)ccc(Br)c2c1Cl | 23 µM | 28 µM
Brc1ccc2c(Br)c(Br)[nH]c2c1Br | 69 µM | 38 µM
Clc1[nH]c2c(Br)c(Br)ccc2c1Cl | 63 µM | 61 µM
Clc1c(Br)[nH]c2c(Br)c(Br)ccc12 | > 83 µM | 78 µM
CC(=O)CC1(O)C(=O)Nc2cccc(Cl)c21 (stereo not drawn) | > 49 µM | 61 µM
